This note sets out measurements from ChEMBL document CHEMBL1781963, “Discovery of novel hepatoselective HMG-CoA reductase inhibitors for treating hypercholesterolemia: a bench-to-bedside case study on tissue selective drug distribution” (Bioorg Med Chem Lett, 2011).

A short description of data set [1]: Cmax in human plasma at 120 mg administered as single dose. It counts as ADME, organism-based. Also on record: dose 120 mg. In outline:
(§1)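 Phase 1 single ascending oral dose in healthy volunteers, about 5–6 subjects per dose. Total plasma drug Cmax and AUC(0-∞) were measured. Free-drug exposures were derived using plasma protein binding.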

Data set [2] in a line: AUC (0 to infinity) in human plasma at 240 mg administered as single dose. The data set is classed as ADME, cell-free. Also on record: dose 240 mg, time infinity. In outline: as §1
For data set [3], the system named is Plasma. Nature of the data set: fCmax in human plasma at 120 mg administered as single dose. The data set is classed as ADME, cell-free. In outline:
(§2)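 Phase 1 single ascending oral dose in healthy volunteers, with N per dose group. Total plasma Cmax and AUC(0-∞) were measured. Free-drug exposures were derived from these using plasma protein binding (human plasma fu measured at 0.5 μg/mL).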

The subject of data set [4] is Plasma. The data set is described as follows: fAUC (0 to infinity) in human plasma at 10 mg administered as single dose. The data set is classed as ADME, cell-free. In outline: as §2
In data set [5] the test system is Plasma. Nature of the data set: fAUC (0 to infinity) in human plasma at 240 mg administered as single dose. The data set is classed as ADME, cell-free. Put shortly:
as §2

For data set [6], the system named is Homo sapiens. The data set is described as follows: Inhibition of HMG-CoA reductase in human assessed as decrease in AUC (0 to 24 hrs) of mevalonate level in plasma at 3 mg administered as single dose relative to control. It counts as functional.
The subject of data set [7] is Homo sapiens. The data set is described as follows: Inhibition of HMG-CoA reductase in human assessed as decrease in AUC (0 to 24 hrs) of mevalonate level in plasma at 120 mg administered as single dose relative to control. It counts as functional.
In data set [8] the test system is Homo sapiens. The data set is described as follows: Inhibition of HMG-CoA reductase in human assessed as decrease in AUC (0 to 72 hrs) of mevalonate level in plasma at 3 mg administered as single dose relative to control. It counts as functional.
For another data set, the system named is Rattus norvegicus. The data set is described as follows: Inhibition of HMG-CoA reductase in Sprague-Dawley rat assessed as reduction of mevalonate level in plasma at 10 mg/kg, po administered as single dose after 24 hrs relative to control. The data set is classed as functional.
Data set [9] can be described thus: Cmax in human plasma at 1 mg administered as single dose. It counts as ADME, organism-based. More on the design: dose 1 mg. In outline: as §1
The nature of data set [10]: AUC (0 to infinity) in human plasma at 1 mg administered as single dose. Also on record: dose 1 mg, time infinity. It counts as ADME, cell-free. In outline: as §1
Data set [11] in a line: AUC (0 to infinity) in human plasma at 5 mg administered as single dose. More on the design: dose 5 mg, time infinity. It counts as ADME, cell-free. In outline:
as §1

Data set [12] in a line: AUC (0 to infinity) in human plasma at 160 mg administered as single dose. It counts as ADME, cell-free. Also on record: dose 160 mg, time infinity. In outline:
as §1

Data set [13] deals with Plasma. Nature of the data set: fCmax in human plasma at 1 mg administered as single dose. The data set is classed as ADME, cell-free. In outline:
as §2

For data set [14], the system named is Plasma. Nature of the data set: fCmax in human plasma at 160 mg administered as single dose. It counts as ADME, cell-free. In outline: as §2
Data set [15] concerns Plasma. Nature of the data set: fAUC (0 to infinity) in human plasma at 5 mg administered as single dose. The data set is classed as ADME, cell-free. Put shortly: as §2
Data set [16] deals with Plasma. Nature of the data set: fAUC (0 to infinity) in human plasma at 20 mg administered as single dose. It counts as ADME, cell-free. Put shortly:
as §2

In data set [17] the test system is Plasma. The data set is described as follows: fAUC (0 to infinity) in human plasma at 160 mg administered as single dose. The data set is classed as ADME, cell-free. In outline:
as §2

The test system of data set [18] is Homo sapiens. The data set is described as follows: Inhibition of HMG-CoA reductase in human assessed as decrease in AUC (0 to 24 hrs) of mevalonate level in plasma at 5 mg administered as single dose relative to control. The data set is classed as functional.
Data set [19] relates to Homo sapiens. The data set is described as follows: Inhibition of HMG-CoA reductase in human assessed as decrease in AUC (0 to 24 hrs) of mevalonate level in plasma at 80 mg administered as single dose relative to control. The data set is classed as functional.
For data set [20], the system named is Homo sapiens. Nature of the data set: Inhibition of HMG-CoA reductase in human assessed as decrease in AUC (0 to 24 hrs) of mevalonate level in plasma at 160 mg administered as single dose relative to control. The data set is classed as functional.
Data set [21] relates to Homo sapiens. Nature of the data set: Inhibition of HMG-CoA reductase in human assessed as decrease in AUC (0 to 72 hrs) of mevalonate level in plasma at 160 mg administered as single dose relative to control. It counts as functional.
Data set [22] has as its system Homo sapiens. Nature of the data set: Inhibition of HMG-CoA reductase in human assessed as decrease in LDL-cholesterol level in plasma at 10 mg administered qd for 14 days relative to control. The data set is classed as functional.

Regarding `O=C([O-])C[C@H](O)C[C@H](O)CCn1c(-c2ccc(F)cc2)nc(C(=O)NCc2cccc(F)c2)c1C1CC1.[Na+]`, the peak level in [1] (Cmax) was 3.31 ng/mL. Moreover, in data set [2], the total exposure AUC(0-inf) (commonly total exposure, with the tail of the curve extrapolated) is 27.2 ng·h/mL. In addition, the fCmax in the data set on Plasma [3] amounted to 0.96 ng/mL. The fAUC worked out at 0.786 ng·h/mL in the data set on Plasma [4] and 7.89 ng·h/mL with Plasma [5]. For the same compound, the figures for the “inhibition (INH)” value with Homo sapiens [6], with Homo sapiens [7] and with Homo sapiens [8] were -5%, -46% and -10%, respectively. In addition, the inhibition in vivo – broadly, how much of the control response was suppressed – at 10 mg/kg in the data set on Rattus norvegicus was 47%.
With `Cc1ccc(CNC(=O)c2nn(-c3ccc(F)cc3)c(CC[C@@H](O)C[C@@H](O)CC(=O)O)c2C(C)C)cc1`, the Cmax (usually the peak of the concentration-time curve) in data set [9] came out at 33.5 ng/mL. Besides, the area under the curve AUC(0-inf) in [10] was 78.5 ng·h/mL; in [11], 434 ng·h/mL; in [12], 25000 ng·h/mL. Also, the figures for the fCmax with Plasma [13] and with Plasma [14] were 1.71 ng/mL and 347 ng/mL, respectively. For the same compound, the fAUC with Plasma [15] came out at 22.1 ng·h/mL; with Plasma [16], 98.4 ng·h/mL; with Plasma [17] it was 1280 ng·h/mL. For the same compound, the “inhibition (INH)” value was -13% in the data set on Homo sapiens [18], -65% with Homo sapiens [19], -55% with Homo sapiens [20] and -24% in the data set on Homo sapiens [21].
As for `CC(C)c1nc(N(C)S(C)(=O)=O)nc(-c2ccc(F)cc2)c1/C=C/[C@@H](O)C[C@@H](O)CC(=O)O` [ROSUVASTATIN], the “inhibition (INH)” value in the data set on Homo sapiens [22] came to 41.3%.
